# Activity calls are given as the source filed them. The calls are words filed in the database; no cut-off is given here.
# Assays:
# RAW264.7 [1] = assay: Induction of phagocytosis in mouse RAW264.7 cells assessed as phagocytic activity against FITC-zymosan after 1 hr by fluorimetry; format: functional, cell-based
# Method in brief: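 Cells at 1×10^5/well in phenol red-free RPMI-1640 rested 24 h, then given compound for 1 h. FITC-zymosan added for a further 1 h; cells washed three times and lysed with Triton X-100. Fluorescence read at 485/530 nm and expressed relative to untreated cells (100%).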
# RAW264.7 [2] = assay: Effect on inflammatory mediators in mouse RAW264.7 cells assessed as 5-LO accumulation at 20 uM after 24 hrs by dot immunoblotting; format: functional
# Method in brief: (§1)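 Cells treated 24 h with 20 µM compound, with or without LPS (1 µg/ml). 20 µg soluble lysate protein dot-blotted onto nitrocellulose and probed with rabbit anti-mouse COX-2 or 5-LO, HRP anti-rabbit secondary and OPD colour. Intensity normalised to β-actin dots; four repeats.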
# [3] = Peroxyl radical scavenging activity assessed as trolox equivalents at 1 uM by ORAC assay
# Method in brief: (§2)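 β-Phycoerythrin fluorescence decay followed kinetically for 2 h at 37 °C with 1 µM compound, against peroxyl and hydroxyl radicals. One ORAC unit = net protection given by 1.0 µM Trolox.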
# RAW264.7 [4] = assay: Effect on inflammatory mediators in LPS-stimulated mouse RAW264.7 cells assessed as nitrite accumulation at 20 uM after 24 hrs by Griess assay; format: functional
# Method in brief: (§3)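 Cells in phenol red-free RPMI-1640 with 10% FBS treated 24 h with 20 µM compound, with or without LPS (1 µg/ml). Supernatant mixed 1:1 with Griess reagent for 10 min, A550 read against a sodium nitrite standard curve, then normalised to BCA protein.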
# RAW264.7 [5] = assay: Effect on inflammatory mediators in LPS-stimulated mouse RAW264.7 cells assessed as PGE2 accumulation at 20 uM after 24 hrs by ELISA; format: functional
# Method in brief: (§4)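 RAW 264.7 given 20 µM compound for 24 h, alone or together with LPS at 1 µg/ml. TNF-α and PGE2 in harvested supernatants quantified with commercial ELISA kits per manufacturer; four repeats, means reported.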
# RAW264.7 [6] = assay: Effect on inflammatory mediators in LPS-stimulated mouse RAW264.7 cells assessed as TNF-alpha accumulation at 20 uM after 24 hrs by ELISA; format: functional; method in brief: as §4
# RAW264.7 [7] = assay: Effect on inflammatory mediators in mouse RAW264.7 cells assessed as nitrite accumulation at 20 uM after 24 hrs by Griess assay; format: functional; method in brief: as §3
# RAW264.7 [8] = assay: Effect on inflammatory mediators in mouse RAW264.7 cells assessed as COX-2 accumulation at 20 uM after 24 hrs by dot immunoblotting; format: functional; method in brief: as §1
# RAW264.7 [9] = assay: Cytotoxicity against mouse RAW264.7 cells assessed as cell viability after 24 hrs by MTT assay; format: cell-based; details: RAW264.7, 24 h, in the assay text read “MTT assay” for “ultra gel clot assay”
# Method in brief: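 RAW 264.7 macrophages (5×10^4 cells/well) exposed 24 h at 37 °C to a range of compound concentrations, then read by MTT reduction to formazan, solubilised in acidic isopropanol. Viability expressed as mean % of untreated cells (n = 4); 1000 U/ml M-CSF as positive control. IC50 derived.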
# [10] = Hydroxyl radical scavenging activity assessed as trolox equivalents at 1 uM by ORAC assay; format: functional; method in brief: as §2
# RAW264.7 [11] = assay: Effect on inflammatory mediators in LPS-stimulated mouse RAW264.7 cells assessed as COX-2 accumulation at 20 uM after 24 hrs by dot immunoblotting; format: functional; method in brief: as §1
# RAW264.7 [12] = assay: Effect on inflammatory mediators in LPS-stimulated mouse RAW264.7 cells assessed as 5-LO accumulation at 20 uM after 24 hrs by dot immunoblotting; format: functional; method in brief: as §1
# [13] = Antioxidant activity assessed as superoxide radical scavenging activity; format: functional
# Method in brief: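 Non-cellular assay; superoxide generated by oxidation of 50 µM hypoxanthine with 12 mU xanthine oxidase. Scavenging followed as the rate of nitroblue tetrazolium reduction to formazan. SC50 taken from dose-dependent curves of serial dilutions; superoxide dismutase as standard inhibitor.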
# RAW264.7 [14] = assay: Effect on inflammatory mediators in mouse RAW264.7 cells assessed as PGE2 accumulation at 20 uM after 24 hrs by ELISA; format: functional; method in brief: as §4
# RAW264.7 [15] = assay: Effect on mouse RAW264.7 cell function assessed as FITC-LPS binding to macrophage after 15 mins by fluorimetry; format: functional, cell-based
# Method in brief: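 5×10^5 RAW 264.7 cells pre-incubated 15 min at 37 °C with compound in RPMI-1640 plus 10% FBS as the CD14/LBP source. FITC-LPS (200 ng/ml) then added for 1 h. After PBS wash, fluorescence read at ex 485/em 530 nm and median fluorescence intensity reported.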
# RAW264.7 [16] = assay: Effect on inflammatory mediators in mouse RAW264.7 cells assessed as TNF-alpha accumulation at 20 uM after 24 hrs by ELISA; format: functional; method in brief: as §4
# RAW264.7 [17] = assay: Effect on inflammatory mediators in LPS-stimulated mouse RAW264.7 cells assessed as COX-2 accumulation at 20% IC50 after 24 hrs by dot immunoblotting; format: functional
# Method in brief: (§5)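 20 µg lysate protein dot-blotted, probed with anti-mouse COX-2 or 5-LO, detected by HRP/OPD and normalised to β-actin.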
# RAW264.7 [18] = assay: Effect on inflammatory mediators in mouse RAW264.7 cells assessed as COX-2 accumulation at 20% IC50 after 24 hrs by dot immunoblotting; format: functional; method in brief: as §5
# RAW264.7 [19] = assay: Effect on inflammatory mediators in LPS-stimulated mouse RAW264.7 cells assessed as nitrite accumulation at 20% IC50 after 24 hrs by Griess assay; format: functional
# RAW264.7 [20] = assay: Effect on inflammatory mediators in LPS-stimulated mouse RAW264.7 cells assessed as PGE2 accumulation at 20% IC50 after 24 hrs by ELISA; format: functional
# RAW264.7 [21] = assay: Effect on inflammatory mediators in mouse RAW264.7 cells assessed as TNF-alpha accumulation at 20% IC50 after 24 hrs by ELISA; format: functional
# RAW264.7 [22] = assay: Effect on inflammatory mediators in LPS-stimulated mouse RAW264.7 cells assessed as 5-LO accumulation at 20% IC50 after 24 hrs by dot immunoblotting; format: functional; method in brief: as §5
# RAW264.7 [23] = assay: Effect on inflammatory mediators in LPS-stimulated mouse RAW264.7 cells assessed as TNF-alpha accumulation at 20% IC50 after 24 hrs by ELISA; format: functional
# RAW264.7 [24] = assay: Effect on inflammatory mediators in mouse RAW264.7 cells assessed as 5-LO accumulation at 20% IC50 after 24 hrs by dot immunoblotting; format: functional; method in brief: as §5
# RAW264.7 [25] = assay: Effect on inflammatory mediators in mouse RAW264.7 cells assessed as PGE2 accumulation at 20% IC50 after 24 hrs by ELISA; format: functional
# RAW264.7 [26] = assay: Effect on inflammatory mediators in mouse RAW264.7 cells assessed as nitrite accumulation at 20% IC50 after 24 hrs by Griess assay; format: functional
SMILES,Activity (RAW264.7 [1]),Activity (RAW264.7 [2]) [%],Activity [3],Activity (RAW264.7 [4]) [nmol],Activity (RAW264.7 [5]) [pg],Activity (RAW264.7 [6]) [pg],Activity (RAW264.7 [7]) [nmol],Activity (RAW264.7 [8]) [%],IC50 (RAW264.7 [9]) [µM],Activity [10],Activity (RAW264.7 [11]) [%],Activity (RAW264.7 [12]) [%],SC50 [13] [µg/mL],Activity (RAW264.7 [14]) [pg],Activity (RAW264.7 [15]),Activity (RAW264.7 [16]) [pg],also measured
CC(C)c1ccc(-c2cc(-c3ccc4c(c3)CCCC4)[nH]c(=S)c2C#N)cc1,Active,14.2,4.32,25.58,1843.42,1458.16,12.66,18.2,> 100,5.41,36.7,31.6,10.2,41.84,Active,101.5,
CC(C)c1ccc(-c2cc(-c3ccc4c(c3)CCCC4)nc3[nH]nc(N)c23)cc1,Active,,2.45,62.42,2974.23,1925.78,5.62,,> 50,2.28,,,21.9,32.21,Active,105.6,
COc1ccc(-c2cc(-c3ccc4c(c3)CCCC4)[nH]c(=O)c2C#N)cc1OC,,15.8,0.41,355.78,3120.45,3860.25,14.8,14.6,> 100,0.54,76.3,92.1,> 100,30.35,,69.56,
N#Cc1c(-c2c[nH]c3ccccc23)cc(-c2ccc3c(c2)CCCC3)[nH]c1=S,,23.8,6.13,480.05,3005.3,4925.35,15.5,28.1,> 100,4.2,59.8,69.4,4.22,49.82,,75.4,
COc1ccc(-c2cc(-c3ccc4c(c3)CCCC4)nc(OCC(=O)NCc3ccccc3)c2C#N)cc1OC,inactive,18.9,3.56,155.25,2018.96,854.16,26.65,23.7,,2.31,73.3,77.4,19.9,53.1,inactive,116.8,
N#Cc1c(-c2c[nH]c3ccccc23)cc(-c2ccc3c(c2)CCCC3)[nH]c1=O,Active,23.5,0.35,505.75,3210.3,5100.15,16.25,16.3,> 100,0.21,82.4,82.3,78.5,32.63,,88.44,
COc1ccc(-c2cc(-c3ccc4c(c3)CCCC4)nc3[nH]nc(N)c23)cc1OC,,24,1.92,145.67,3415.23,4185.85,10.53,15.7,> 50,5.85,63.7,81.8,> 100,28.6,,94.88,
COc1ccc(-c2cc(-c3ccc4c(c3)CCCC4)[nH]c(=S)c2C#N)cc1OC,,,0.9,,,,,,29.4,0.85,,,65.4,,,,Activity (RAW264.7 [17]): 72.8%; Activity (RAW264.7 [18]): 12.3%; Activity (RAW264.7 [19]): 380.12 nmol; Activity (RAW264.7 [20]): 3309.3 pg; Activity (RAW264.7 [21]): 79.18 pg; Activity (RAW264.7 [22]): 85.4%; Activity (RAW264.7 [23]): 4652.4 pg; Activity (RAW264.7 [24]): 18.3%; Activity (RAW264.7 [25]): 28.66 pg; Activity (RAW264.7 [26]): 8.58 nmol
COc1ccc(-c2cc(-c3ccc4c(c3)CCCC4)nc(Cl)c2C#N)cc1OC,inactive,25.3,0.61,766.85,3325.87,5716.66,512.35,36.6,> 50,0.35,88.7,84.5,87.9,38.33,inactive,810.75,
CC(C)c1ccc(-c2cc(-c3ccc4c(c3)CCCC4)nc(NCc3ccccc3)c2C#N)cc1,,29.8,1.34,922.5,3222.55,6325.08,614.63,53.2,> 50,1.01,97.3,88.7,77.6,48.3,inactive,1890.16,
CC(C)c1ccc(-c2cc(-c3ccc4c(c3)CCCC4)[nH]c(=O)c2C#N)cc1,Active,20.3,0.75,32.55,2105.3,1255.6,8.51,21.4,> 100,0.92,42.7,25.1,85.4,40.13,Active,91.67,
COc1ccc(-c2cc(-c3ccc4c(c3)CCCC4)nc(OCC(=O)NN)c2C#N)cc1OC,,13.8,5.12,78.54,3111.94,4924.22,1.34,10.2,3.1,5.84,71.3,83.2,8.67,25.6,,124.68,
